From ChEMBL document CHEMBL1128517, “Unusual single-stranded polyribonucleotides as potent anti-HIV agents” (J Med Chem, 1995)

What was measured:
MT2 = experiment: Inhibitory activity against the HIV-1-induced cytopathic effect in MT-2 cell line; assay type: functional, cell-based; conditions: Homo sapiens
CEM-SS [1] = experiment: Inhibitory activity against the cytopathic effect of HIV-1 RFstrain in CEM-SS cells; assay type: functional, cell-based; conditions: Homo sapiens
Procedure, shortened: (§1)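 XTT cytoprotection assay. CEM-SS cells were seeded at 5×10^3 per well and infected at a multiplicity that gave complete killing of virus control wells by day 6. Isolates were pretitered to equivalent infection. Serial half-log dilutions of compound were tested in triplicate. After 6 days at 37 °C, XTT (1 mg/mL) with phenazine methosulfate (6.12 µg/mL) was added for 4 h and read at 450 nm. Concentrations in µM were based on estimated number-average molecular weights.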

CEM-SS [2] = experiment: Inhibitory activity against the cytopathic effect of HIV-2 MS strain in CEM-SS cells; assay type: functional, cell-based; conditions: Homo sapiens; procedure, shortened: as §1
CEM-SS [3] = experiment: Inhibitory activity against the cytopathic effect of HIV-1 IIIB strain in CEM-SS cells; assay type: functional, cell-based; conditions: Homo sapiens; procedure, shortened: as §1
Homo sapiens [4] = species on record: Homo sapiens; experiment: Inhibitory activity against the HIV-1-induced cytopathic effect in Macrophage; assay type: functional, organism-based
Procedure, shortened: (§2)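 Fresh human peripheral blood lymphocytes and macrophages were isolated by Ficoll-Hypaque centrifugation. They were infected with clinical HIV-1 isolates cultured from patient peripheral blood lymphocytes, then treated with the polymers. Inhibition of HIV replication was reported as IC50.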

CEM-SS [5] = experiment: Inhibitory activity against the cytopathic effect of HIV-2 ROD strain in CEM-SS cells; assay type: functional, cell-based; conditions: Homo sapiens; procedure, shortened: as §1
CEM-SS [6] = experiment: Inhibitory activity against the cytopathic effect of HIV-2 A17 (pyridinone-res) strain in CEM-SS cells; assay type: functional, cell-based; conditions: Homo sapiens; procedure, shortened: as §1
Homo sapiens [7] = species on record: Homo sapiens; experiment: Inhibitory activity against the HIV-1-induced cytopathic effect in human peripheral blood lymphocytes; assay type: functional, organism-based; procedure, shortened: as §2
CEM-SS [8] = experiment: Inhibitory activity against the cytopathic effect of HIV-2 G910-6(AZT-res) strain in CEM-SS cells; assay type: functional, cell-based; conditions: Homo sapiens; procedure, shortened: as §1
CEM-SS [9] = experiment: Inhibitory activity against the cytopathic effect of HIV-1 LAV strain in CEM-SS cells; assay type: functional, cell-based; conditions: Homo sapiens; procedure, shortened: as §1
CEM-SS [10] = experiment: Inhibitory activity against the HIV-1-induced cytopathic effect in CEM-SS cell line; assay type: functional, cell-based; conditions: Homo sapiens; procedure, shortened: as §1
Homo sapiens [11] = species on record: Homo sapiens; experiment: Inhibitory activity against the HIV-1-induced cytopathic effect in fresh human peripheral blood lymphocytes; assay type: functional, organism-based; procedure, shortened: as §2

Row | IC50 (MT2) | IC50 (CEM-SS [1]) | IC50 (CEM-SS [2]) | IC50 (CEM-SS [3]) | IC50 (Homo sapiens [4]) | IC50 (CEM-SS [5]) | IC50 (CEM-SS [6]) | IC50 (Homo sapiens [7]) | IC50 (CEM-SS [8]) | IC50 (CEM-SS [9]) | IC50 (CEM-SS [10]) | SMILES | IC50 (Homo sapiens [11])
1 | 160 nM | 50 nM | 30 nM | 10 nM | 2 nM | 30 nM | 80 nM | 30 nM | 20 nM | 30 nM | 10 nM | Cn1c(N)nc2c(ncn2[C@@H]2O[C@H](CO)[C@@H](OP(=O)(O)O)[C@H]2O)c1=S | 
2 | 800 nM | 170 nM | 140 nM | 80 nM | 150 nM | 250 nM | 600 nM |  | 100 nM | 40 nM | 80 nM | Cn1cnc2c(ncn2C2O[C@H](COP(=O)(O)O)[C@@H](O)[C@H]2O)c1=S (stereo partly drawn) | 30 nM

Row | SMILES | IC50 (MT2) | IC50 (CEM-SS [1]) | IC50 (CEM-SS [2]) | IC50 (CEM-SS [3]) | IC50 (Homo sapiens [4]) | IC50 (CEM-SS [5]) | IC50 (CEM-SS [6]) | IC50 (Homo sapiens [7]) | IC50 (CEM-SS [8]) | IC50 (CEM-SS [9]) | IC50 (CEM-SS [10]) | IC50 (Homo sapiens [11])
3 | Cc1cn([C@H]2C[C@H](N=[N+]=[N-])[C@@H](CO)O2)c(=O)[nH]c1=O [ZIDOVUDINE] | 6 nM | 30 nM | 30 nM | 2 nM | 400 nM | 5 nM | 5 nM |  | > 1000 nM | 4 nM | 2 nM | 20 nM
